For series [1], the target named is T1, 5-hydroxytryptamine receptor 1A (Homo sapiens) (UniProt P08908).
T1 sequence (whole entry): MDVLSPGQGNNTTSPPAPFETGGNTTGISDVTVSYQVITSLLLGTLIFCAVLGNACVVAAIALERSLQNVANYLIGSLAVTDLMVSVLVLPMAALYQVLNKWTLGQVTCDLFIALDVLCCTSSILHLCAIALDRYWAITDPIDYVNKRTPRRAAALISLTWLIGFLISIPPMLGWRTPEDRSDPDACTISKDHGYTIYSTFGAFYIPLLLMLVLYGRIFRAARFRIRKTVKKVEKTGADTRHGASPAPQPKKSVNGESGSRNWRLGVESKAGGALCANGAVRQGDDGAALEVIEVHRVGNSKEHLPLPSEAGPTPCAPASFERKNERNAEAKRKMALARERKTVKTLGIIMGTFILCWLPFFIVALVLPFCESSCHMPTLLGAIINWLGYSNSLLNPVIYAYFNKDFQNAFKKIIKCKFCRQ
As to the kind of experiment: Antagonist activity at human 5-HT1A receptor expressed in CHO-K1 cells co-expressing Galpha16 assessed as decrease in serotonin-induced calcium mobilization preincubated for 25 mins followed by serotonin challenge measured for 30 secs by aequorin-derived luminescence assay relative to control. Format: functional, cell-based.

For series [2], the target named is T2, 5-hydroxytryptamine receptor 1A (Homo sapiens, UniProt P08908).
T2 sequence (P08908 whole entry): T1 sequence (whole entry)
Description: (§1) Antagonist activity at human 5-HT1A receptor expressed in CHO-K1 cells co-expressing Galpha16 assessed as decrease in serotonin calcium mobilization preincubated for 25 mins followed by serotonin challenge measured for 30 secs by aequorin-derived luminescence assay. Format: functional, cell-based.

For series [3], the target named is T1, 5-hydroxytryptamine receptor 1A (Homo sapiens). Described as §1. Format: functional, cell-based.
Series [4] shares this target. As to the kind of experiment: Agonist activity at human 5-HT1A receptor expressed in CHO-K1 cells co-expressing Galpha16 assessed as increase in calcium mobilization measured for 30 secs by aequorin-derived luminescence assay relative to serotonin. Format: functional, cell-based. On the technique in general: Calcium flux is commonly read through the fluorescence of an indicator in the cells.

In series [5] the target is 5-hydroxytryptamine receptor 6 (Homo sapiens, UniProt P50406). As to the kind of experiment: Displacement of [3H]LSD from recombinant human 5-HT6 receptor expressed in CHO cells cell membranes after 60 mins by liquid scintillation counting method.
Sequence of 5-hydroxytryptamine receptor 6 (P50406 whole entry): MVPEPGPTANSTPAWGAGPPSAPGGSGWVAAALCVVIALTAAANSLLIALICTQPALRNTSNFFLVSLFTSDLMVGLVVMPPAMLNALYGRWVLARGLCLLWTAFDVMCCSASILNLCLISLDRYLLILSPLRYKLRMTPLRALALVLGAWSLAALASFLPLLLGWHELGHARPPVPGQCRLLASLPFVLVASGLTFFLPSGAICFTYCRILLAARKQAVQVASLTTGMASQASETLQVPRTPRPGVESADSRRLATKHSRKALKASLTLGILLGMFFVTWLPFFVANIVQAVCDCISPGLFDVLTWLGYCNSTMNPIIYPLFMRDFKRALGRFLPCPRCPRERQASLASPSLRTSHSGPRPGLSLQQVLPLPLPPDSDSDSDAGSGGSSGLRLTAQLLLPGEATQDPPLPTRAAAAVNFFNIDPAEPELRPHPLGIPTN
Series [6] has as its system Mus musculus. Description: Antiallodynic activity in oxaliplatin-induced Albino Swiss CD-1 mouse allodynia model assessed as effect on shaking at 30 mg/kg, ip measured after 60 mins by cold plate test. Format: functional, organism-based.
Series [7] relates to Mus musculus. Description: Anticonvulsant activity in Albino Swiss CD-1 mouse assessed as protection against 50 Hz current-induced seizure at 100 mg/kg, ip. Format: functional, organism-based.
Series [8] is described as follows: Neurotoxicity in ip dosed Albino Swiss CD-1 mouse assessed as minimum dose required to induce motor impairment treated 30 mins prior to test by rotarod test. Conditions: in vivo. Format: toxicity, organism-based. (Falling from the rotarod earlier than controls is read as motor impairment.)
The test system of series [9] is Mus musculus. Description: Antiallodynic activity in STZ-induced Albino Swiss CD-1 mouse allodynia model assessed as increase in paw withdrawal latency time at 30 mg/kg, ip measured after 60 mins by Von Frey test. Format: functional, organism-based.
Series [10] has as its target T3, D(2) dopamine receptor (Homo sapiens, UniProt P14416). Description: Displacement of [3H]methylspiperonee from recombinant human D2 receptor expressed in HEK293 cell membranes at 10^-5 M after 60 mins by liquid scintillation counting method. In general terms: Displacement assays read how much labelled ligand stays bound in the presence of the test substance.
The target of series [11] is 5-hydroxytryptamine receptor 2A (Homo sapiens, UniProt P28223). As to the kind of experiment: biochemical. Format: cell-based, HEK293.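 Also: radioligand displacement of [3H]ketanserin binding at human 5-HT2A receptor in membranes from HEK293 cells, 60 min incubation, read by liquid scintillation counting.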
Sequence of 5-hydroxytryptamine receptor 2A (P28223 whole entry): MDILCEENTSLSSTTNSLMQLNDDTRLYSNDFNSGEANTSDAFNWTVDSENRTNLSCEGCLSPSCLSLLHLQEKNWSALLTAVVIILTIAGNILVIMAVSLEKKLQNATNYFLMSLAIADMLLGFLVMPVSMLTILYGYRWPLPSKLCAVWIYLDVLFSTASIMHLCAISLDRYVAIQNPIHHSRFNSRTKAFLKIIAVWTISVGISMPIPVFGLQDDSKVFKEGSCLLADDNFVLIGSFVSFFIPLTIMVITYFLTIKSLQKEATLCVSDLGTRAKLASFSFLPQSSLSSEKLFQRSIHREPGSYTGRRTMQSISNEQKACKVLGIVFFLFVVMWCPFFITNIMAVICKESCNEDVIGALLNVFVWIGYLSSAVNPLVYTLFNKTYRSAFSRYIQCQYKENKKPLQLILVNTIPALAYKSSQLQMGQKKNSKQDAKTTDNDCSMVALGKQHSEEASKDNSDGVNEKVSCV
The subject of series [12] is Mus musculus. Description: Toxicity in Albino Swiss CD-1 mouse assessed as effect on locomotory activity at 5 to 10 mg/kg, ip administered for 30 mins prior to test measured for 1 min. Conditions: in vivo. Format: organism-based. Put shortly: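 Mice dosed i.p. 30 min before test; vehicle groups received 0.9% NaCl. Spontaneous locomotion scored as number of crossings during a 1-min session. Each dose compared with its own vehicle group by Student t-test; mean ± SEM, n = 8–10 mice per group.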

Series [13] deals with Mus musculus. As to the kind of experiment: Antiallodynic activity in oxaliplatin-induced Albino Swiss CD-1 mouse allodynia model assessed as effect on decrease in abnormal movement at 30 mg/kg, ip measured after 60 mins by cold plate test. Format: functional, organism-based.
The subject of series [14] is Mus musculus. As to the kind of experiment: Antinociceptive activity in STZ-induced Albino Swiss CD-1 mouse model of thermal-induced nociception assessed as increase in latency to respond with hind paw lick or jumping at 30 mg/kg, ip measured after 60 mins by hot plate test. Format: functional, organism-based.
Series [15] concerns the target 5-hydroxytryptamine receptor 7 (Homo sapiens, UniProt P34969). Description: biochemical. Format: cell-based, CHO.
Series [16] relates to Mus musculus. As to the kind of experiment: Anxiolytic-like activity in Albino Swiss CD-1 mouse assessed as increase in number of punished crossings at 5 to 10 mg/kg, ip administered for 30 mins prior to test measured for 1 min by four-plate test. Format: functional, organism-based. Put shortly:
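Four-plate test in mice, i.p., 30 min before test; vehicle 0.9% NaCl; doses 1.25–10 mg/kg; number of punished crossings counted; mean ± SEM, n = 8–10 mice per group; ANOVA F statistics.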

The test system of series [17] is Mus musculus. As to the kind of experiment: Toxicity in Albino Swiss CD-1 mouse assessed as death at 30 to 100 mg/kg, ip. Format: organism-based. The following applies: in vivo. Put shortly: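 Deaths counted in mice during maximal electroshock (MES) seizure testing after i.p. dosing, 6 mice per dose (3 or 1 at some top doses); recorded as number dead/number tested alongside protection and rotarod motor impairment (10 rpm); untreated control group included.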

The subject of series [18] is Mus musculus. Description: Antidepressant-like activity in Albino Swiss CD-1 mouse assessed as immobility time at 5 mg/kg, ip administered 30 mins prior to test measured for last 4 mins of 6 mins observation by forced swim test (reference value: 153.9 to 201.9 secs). Format: functional.
Series [19] relates to Mus musculus. Description: Antiallodynic activity in oxaliplatin-induced Albino Swiss CD-1 mouse allodynia model assessed as effect on hind paw licking at 30 mg/kg, ip measured after 60 mins by cold plate test. Format: functional, organism-based.
The test system of series [20] is Mus musculus. Description: Anticonvulsant activity in ip dosed Albino Swiss CD-1 mouse assessed as dose required to protect against 50 Hz current-induced seizure. Format: functional. The following applies: Swiss CD-1, ip.
Series [21] concerns Mus musculus. Description: Antidepressant-like activity in Albino Swiss CD-1 mouse assessed as immobility time at 20 mg/kg, ip administered 30 mins prior to test measured for last 4 mins of 6 mins observation by forced swim test (reference value: 153.9 to 201.9 secs). Format: functional.
Series [22] has as its target T1, 5-hydroxytryptamine receptor 1A (Homo sapiens). Description: Displacement of [3H]8-OH-DPAT from recombinant human 5-HT1A receptor expressed in HEK293 cell membranes at 10^-5 M after 60 mins by liquid scintillation counting method.
For series [23], the target named is T4, Alpha-1A adrenergic receptor (Homo sapiens) (UniProt P35348).
T4 sequence (whole entry): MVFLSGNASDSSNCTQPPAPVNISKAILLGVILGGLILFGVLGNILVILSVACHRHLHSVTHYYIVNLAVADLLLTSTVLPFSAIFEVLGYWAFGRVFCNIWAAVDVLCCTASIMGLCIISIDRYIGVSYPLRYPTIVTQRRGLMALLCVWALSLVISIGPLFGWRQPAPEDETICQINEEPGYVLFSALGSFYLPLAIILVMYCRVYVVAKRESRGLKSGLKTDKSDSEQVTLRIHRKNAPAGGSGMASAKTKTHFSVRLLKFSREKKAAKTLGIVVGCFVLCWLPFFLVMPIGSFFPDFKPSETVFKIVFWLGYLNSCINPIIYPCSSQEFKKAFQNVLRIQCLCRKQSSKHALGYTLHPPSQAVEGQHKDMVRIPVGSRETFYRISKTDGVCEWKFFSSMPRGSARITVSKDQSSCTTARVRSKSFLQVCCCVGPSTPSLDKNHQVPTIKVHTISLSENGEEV
Description: Displacement of [3H]prazosin from recombinant human alpha1 adrenoceptor expressed in CHO cell membranes at 10^-5 M after 30 mins by liquid scintillation counting method.

Series [24] relates to Mus musculus. As to the kind of experiment: Antiallodynic activity in oxaliplatin-induced Albino Swiss CD-1 mouse allodynia model assessed as effect on jumping at 30 mg/kg, ip measured after 60 mins by cold plate test. Format: functional, organism-based.
In series [25] the test system is Mus musculus. As to the kind of experiment: Antidepressant-like activity in Albino Swiss CD-1 mouse assessed as immobility time at 10 mg/kg, ip administered 30 mins prior to test measured for last 4 mins of 6 mins observation by forced swim test (reference value: 153.9 to 201.9 secs). Format: functional.
The nature of series [26]: Protection index, ratio of TD50 for motor impairment in ip dosed Swiss albino CD-1 mouse to ED50 for protection against 50 Hz current-induced seizures in ip dosed Swiss albino CD-1 mouse. Format: toxicity, organism-based, Swiss CD-1. Conditions: in vivo, read-out: Ratio TD50/ED50.
For series [27], the target named is T3, D(2) dopamine receptor. Description: Agonist activity at human D2 receptor expressed in CHO-K1 cells co-expressing Galphaqi5 assessed as increase apomorphine-induced calcium mobilization measured for 30 secs by aequorin-derived luminescence assay relative to apomorphine. Format: functional, cell-based.

SMILES strings stand for the structures. The source made the active and inactive calls. The rule behind the calls is not given here.

T3 sequence (P14416 whole entry): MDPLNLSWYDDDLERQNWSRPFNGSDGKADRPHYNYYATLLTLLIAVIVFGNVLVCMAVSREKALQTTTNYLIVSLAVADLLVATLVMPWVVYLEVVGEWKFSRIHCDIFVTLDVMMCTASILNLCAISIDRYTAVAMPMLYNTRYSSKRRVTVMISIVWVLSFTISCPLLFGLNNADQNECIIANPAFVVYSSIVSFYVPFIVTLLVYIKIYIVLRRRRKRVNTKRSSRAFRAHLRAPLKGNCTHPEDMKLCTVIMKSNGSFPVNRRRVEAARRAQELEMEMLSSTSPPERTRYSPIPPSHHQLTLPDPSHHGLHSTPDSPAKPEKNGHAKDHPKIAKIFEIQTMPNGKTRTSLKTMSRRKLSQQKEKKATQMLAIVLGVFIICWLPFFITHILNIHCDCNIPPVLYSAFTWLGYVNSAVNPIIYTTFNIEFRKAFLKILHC
Sequence of 5-hydroxytryptamine receptor 7 (P34969 whole entry): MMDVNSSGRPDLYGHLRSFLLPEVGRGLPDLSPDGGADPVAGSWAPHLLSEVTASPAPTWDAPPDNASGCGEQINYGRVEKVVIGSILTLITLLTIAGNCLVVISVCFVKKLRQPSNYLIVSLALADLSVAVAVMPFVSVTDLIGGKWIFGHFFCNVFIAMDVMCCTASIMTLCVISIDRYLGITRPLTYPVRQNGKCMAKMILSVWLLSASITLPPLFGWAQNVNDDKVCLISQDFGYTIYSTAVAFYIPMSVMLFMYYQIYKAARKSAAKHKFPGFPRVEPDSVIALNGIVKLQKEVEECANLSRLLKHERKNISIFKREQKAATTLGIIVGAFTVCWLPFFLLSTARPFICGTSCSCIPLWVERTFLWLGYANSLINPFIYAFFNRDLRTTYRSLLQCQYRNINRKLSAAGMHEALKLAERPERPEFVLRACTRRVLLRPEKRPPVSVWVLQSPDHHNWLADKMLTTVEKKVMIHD

By Emax is commonly meant the maximal effect, on the per cent scale that the assay sets. In general, IC50 refers to the concentration that gives 50% inhibition. Broadly, the Kb is the equilibrium dissociation constant of an antagonist, usually derived from a functional assay. Take `COc1ccccc1N1CCN(C[C@@H](C(=O)NC(C)(C)C)c2ccccc2)CC1`: the Emax in series [1] came to 0%; in [4], 1%. Also, the IC50 in series [2] worked out at 0.0169 µM. Besides, in [3], the Kb worked out at 0.0066 µM.

The term Ki denotes a measure of affinity in units of concentration, obtained from inhibition or displacement. The TD50 is the dose at which the toxic effect under study appears in half of the subjects. A word on the ED50: it is the dose at which the effect has come halfway, by size or by number of responders. In the case of `Cc1cc(C)c(C)c(OCCOCCN2CCN(CCO)CC2)c1.Cl.Cl`, the Ki in series [5] is greater than 5 µM; in series [11] it was greater than 5 µM; in [15], 3.14 µM. The result in the series with Mus musculus [6], with Mus musculus [13], in the series on Mus musculus [14], in the series with Mus musculus [16], with Mus musculus [19] and in the series with Mus musculus [24] was inactive. The outcome in the series on Mus musculus [7] and with Mus musculus [9] was Active. The TD50 at 0.5 h in series [8] turned out to be 74.9 mg/kg. Also, the inhibition result (on D(2) dopamine receptor [10]; in series [22]; in series [23]) was “inactive” in each case. In addition, the Activity entry with Mus musculus [12] and with Mus musculus [17] was “Non-Toxic” in each case. Besides, the results for the Time with Mus musculus [18], in the series on Mus musculus [21] and with Mus musculus [25] were 171.8 s, 176.4 s and 184.9 s, respectively. Also, the ED50 in the series with Mus musculus [20] came out at 24.4 mg/kg. The selectivity ratio in series [26] was 3.07.

As for `CN(C)CCCN1c2ccccc2Sc2ccc(Cl)cc21`, the Emax on D(2) dopamine receptor [27] is 5%.

(Values after ChEMBL document CHEMBL4190389, “Synthesis and activity of di- or trisubstituted N-(phenoxyalkyl)- or N-{2-[2-(phenoxy)ethoxy]ethyl}piperazine derivatives on the central nervous system” (Bioorg Med Chem Lett, 2018).)
